Among the data in ChEMBL document CHEMBL1152684 (Bioorg Med Chem, 2009) are Activity and IC50 values, retold here.

One experiment is filed under the species Homo sapiens. The experiment can be described thus: Binding affinity to cysteine-269 residue of human protein phosphatase 2A catalytic subunit at 0.6 uM after 2 hrs by MALDI-TOF MS analysis. The procedure, abridged: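 Purified PP2A (0.5 unit) incubated with or without ligand at 0.6 in 25 mM Tris-HCl, 137 mM NaCl, pH 7.5, 30 °C, 2 h. Samples boiled in SDS loading buffer with DTT and run on 10% gel. PP2Ac band reduced with DTT, alkylated with acrylamide and trypsin-digested. Peptide masses (MALDI-TOF MS) compared with native PP2Ac to find the adduct-bearing fragment.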

Experiment [1] is described as follows: Inhibition of protein phosphatase 2A.
Experiment [2] can be described thus: Inhibition of protein phosphatase 1.

Molecules are shown by their SMILES. Activity calls are given as the source filed them. The rule behind the calls is not given here.

Broadly, the IC50 is the midpoint of a concentration-inhibition curve. Read a high IC50 as a need for much substance. For the compound `C[C@@](O)(/C=C/[C@H]1CC=CC(=O)O1)[C@@H](C[C@@H](O)\C=C/C=C\C=C\CO)OP(=O)(O)O` [FOSTRIECIN], the outcome in the experiment listed under Homo sapiens was Active. For the same compound, the IC50 in experiment [1] amounted to 1.5 nM; in experiment [2], 45 µM.
